# Kir21 block: blocks the mouse Kir2.1 inward-rectifier potassium channel; P35561; HEK293-Kir2.1, FluxOR thallium flux fluorescence; stronger effect = lower value; B-score at 10 µM; 310,000 compounds, 0.85% hits; AID 1672;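 active = fluorescence ratio B-score at or below minus 3 SD of library scores, with starting-brightness B-score within 2 SD, cut at about -4.2 in these data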;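 note: channel flux triggered by added potassium and thallium sulfate stimulus; B-score of peak minus minimum fluorescence over baseline after thallium stimulus; more negative B-score means stronger Kir2.1 block with less thallium influx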
# KCNK3 inh: human KCNK3 channel inhibition, primary screen; 340,000 compounds, 0.84% hits; CHO-KCNK3 thallium flux, FluxOR fluorescence; stronger effect = lower value; AID 602410; B-score at 10 µM;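 active = B-score under library mean minus 4 SD, starting fluorescence ratio at most library mean plus 5 SD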;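 note: more negative B-score means stronger inhibition of thallium flux through KCNK3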
# KCNK9 inh: inhibitors of human KCNK9 two-pore domain potassium channel. Q9NPC2. HEK293 KCNK9, FluxOR thallium flux fluorescence; stronger effect = lower value. B-score at 10 µM. 310,000 compounds, 1.2% hits. AID 488922;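 active = ratio B-score over 3 SD below the library mean, with starting fluorescence within 5 SD of its mean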;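 note: negative B-score means less thallium flux so channel inhibition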
# KCNQ1 inh: inhibitors of human KCNQ1 potassium channel; P51787; CHO-K1 KCNQ1, FluxOR thallium flux fluorescence; stronger effect = higher value; B-score at 10 µM; 310,000 compounds, 1.3% hits; AID 2642;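 active = compounds whose thallium flux B-score, printed positive for inhibition, exceeds three library SD while starting fluorescence stays within three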;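 note: channel opened by potassium depolarization with thallium stimulus after 20 min compound exposure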
# KCNQ1 act: potentiates or activates the human KCNQ1 potassium channel; CHO-K1 KCNQ1, thallium flux FluxOR fluorescence; stronger effect = higher value; AID 2648; B-score at 10 µM; P51787; 310,000 compounds, 0.35% hits;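 active = fluorescence ratio B-score, a plate-corrected score, at least three library SD, with initial intensity B-score within 5 SD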
#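 Assay system: CHO-K1 cells stably expressing KCNQ1. Medium: assay buffer for compound exposure, DMSO matched across wells. Timing: 37 °C overnight plating, 90-min dark dye load, 20-min compound pretreatment. Signal: kinetic FluxOR fluorescence, 10 s baseline plus 110 s post-stimulus.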
# hERG rescue: compounds protecting human hERG from proarrhythmic drug block; 310,000 compounds, 0.51% hits; CHO-hERG, FluxOR thallium flux, dofetilide IC70 present; activation (rescue from dofetilide block), less the hit threshold, % at 10 µM; Q12809;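 active = activation above the mean of controls blocked by dofetilide plus 5 SD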;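 note: thallium influx through hERG after potassium depolarization seen as dye fluorescence rise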
# Target sequence (Q12809 whole entry, looked up): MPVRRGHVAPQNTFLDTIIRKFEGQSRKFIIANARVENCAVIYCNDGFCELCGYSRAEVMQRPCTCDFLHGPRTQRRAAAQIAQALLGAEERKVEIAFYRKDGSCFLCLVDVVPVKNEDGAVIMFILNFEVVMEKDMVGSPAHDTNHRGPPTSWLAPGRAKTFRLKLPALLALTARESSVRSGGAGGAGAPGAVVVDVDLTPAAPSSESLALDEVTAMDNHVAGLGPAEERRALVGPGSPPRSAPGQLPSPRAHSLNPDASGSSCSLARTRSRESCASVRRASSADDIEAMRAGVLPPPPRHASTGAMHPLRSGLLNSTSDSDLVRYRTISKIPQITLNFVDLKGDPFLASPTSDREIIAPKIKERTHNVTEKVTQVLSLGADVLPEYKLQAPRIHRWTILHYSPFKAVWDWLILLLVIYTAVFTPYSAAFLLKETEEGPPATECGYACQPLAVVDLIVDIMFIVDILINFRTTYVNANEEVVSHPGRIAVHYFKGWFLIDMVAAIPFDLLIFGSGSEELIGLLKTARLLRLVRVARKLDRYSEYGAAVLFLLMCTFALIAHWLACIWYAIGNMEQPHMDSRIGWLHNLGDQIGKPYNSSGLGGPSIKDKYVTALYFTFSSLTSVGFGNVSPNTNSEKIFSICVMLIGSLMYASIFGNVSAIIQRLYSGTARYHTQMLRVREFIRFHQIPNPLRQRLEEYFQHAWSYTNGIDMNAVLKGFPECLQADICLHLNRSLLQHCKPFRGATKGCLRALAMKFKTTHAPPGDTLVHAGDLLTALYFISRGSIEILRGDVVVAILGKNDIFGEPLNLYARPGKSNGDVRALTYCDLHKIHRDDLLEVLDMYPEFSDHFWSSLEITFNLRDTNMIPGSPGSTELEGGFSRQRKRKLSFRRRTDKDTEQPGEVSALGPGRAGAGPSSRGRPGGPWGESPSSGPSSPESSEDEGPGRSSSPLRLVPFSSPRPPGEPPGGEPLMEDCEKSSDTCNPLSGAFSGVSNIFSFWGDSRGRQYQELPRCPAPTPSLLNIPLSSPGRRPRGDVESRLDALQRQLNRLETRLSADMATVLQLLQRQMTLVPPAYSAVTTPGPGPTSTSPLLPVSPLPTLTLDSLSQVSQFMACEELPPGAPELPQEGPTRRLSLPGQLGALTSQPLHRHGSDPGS
# KCNK9 inh conf: confirmation of human KCNK9 potassium channel inhibitors. shares compounds with KCNK9 inh. HEK293 KCNK9 cells, FluxOR thallium flux fluorescence. inhibition, % at 10 µM. 4,900 compounds, 43% hits;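 active = thallium signal inhibited by more than 5 SD of the compound-free buffer control wells, on both duplicate plates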;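 note: 0% = assay buffer control wells without compound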
# Kir2-1 spec: mouse Kir2.1 off-target activity of KCNK9 modulators; Kir2.1 cells, FluxOR thallium flux fluorescence; inhibition, % at 10 µM; 4,900 compounds, 4% hits; shares compounds with KCNK9 inh;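 active = thallium signal drop more than 5 SD beyond the mean of the no-compound control wells, seen in both duplicate plates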;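 note: signal is fluorescence rise after thallium addition divided by baseline fluorescence; plate controls were assay buffer only for no effect and full block by chlorpromazine control for full effect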
# HEK293 Tl ctr: non-induced cell nonspecific activity of KCNK9 modulators. shares compounds with KCNK9 inh. non-induced KCNK9-HEK293, FluxOR thallium flux. inhibition, % at 10 µM. 4,900 compounds, 40% hits. AID 492997;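 active = thallium signal drop beyond 5 SD of the untreated control mean, on both duplicate plates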;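 note: plate controls were buffer only IC0 wells for no effect and SID17386958 at its maximal inhibitory level for full effect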
# * marks the source's active call; other numbers are inactive results; i = inactive; . = no result shown. A selection: hits, their analogues and other compounds. The true share with any hit is near 3.7%.
SMILES,Kir21 block,KCNK3 inh,KCNK9 inh,KCNQ1 inh,KCNQ1 act,hERG rescue,KCNK9 inh conf,Kir2-1 spec,HEK293 Tl ctr
c1ccc(-c2cc3c(N4CCN(c5ncccn5)CC4)ncnc3s2)cc1,0.66,i,i,i,i,-10,i,i,i
CC(C)CC(c1nnnn1C(C)C)N1CCN(c2cccc(Cl)c2)CC1 (stereo not drawn),0.51,i,-9.9*,i,i,-5,44%*,i,40%*
CCOc1cc(C2NC(=O)CCC2[N+](=O)[O-])cc(Br)c1OC (stereo not drawn),1.4,i,i,i,i,-4,.,.,.
Cc1ccc(NC(=S)NNC(=O)c2ccc(N3CCOCC3)c([N+](=O)[O-])c2)cc1Cl,0.98,i,i,6*,i,-7,i,i,i
COc1cc(-c2nc3cc(C)ccn3c2NC2CCCCC2)ccc1-c1ccc(C(C)=O)cc1,-0.7,i,-9.3*,i,i,-20,48%*,i,i
CCc1ccc(OCCCCN(C)Cc2ccccc2)cc1,-6.1*,i,i,i,i,-9,i,i,i
O=C(/C=C/c1ccccc1)Nc1cccc(C(=O)NC2CC2)c1,.,i,.,.,.,.,.,.,.
Clc1ccc(CN2CCN(c3ncnc4scc(-c5cccs5)c34)CC2)cc1,-0.87,i,-13*,7*,i,-23,34%*,i,i
CCC(=O)n1nc(NCc2ccccc2OC)nc1NCc1ccccc1OC,0.69,i,i,8*,i,-12,i,i,i
COc1c(C)cc(C(=O)C2CCCN(C(=O)c3cccc(F)c3)C2)cc1C (stereo not drawn),1.5,i,i,i,i,-7,i,i,i
Cc1noc(C)c1CSc1nc2ccccc2c(=O)n1-c1ccc(Cl)cc1,0.07,i,i,i,i,-6,i,i,i
CC(C)c1nc(N2CCN(C(=O)c3ccccc3)CC2)c(C#N)c2c1COC(C)(C)C2,-0.31,i,i,i,i,-12,i,i,i
CC(CC(=O)N(C)c1c(N)n(Cc2ccccc2)c(=O)[nH]c1=O)c1ccccc1 (stereo not drawn),2.2,i,i,i,i,-10,.,.,.
COc1ccc(CCNC(=O)c2ccc(Cl)c(S(=O)(=O)N(C)c3ccccc3)c2)cc1,-0.18,i,i,i,i,-8,i,i,i
COc1ccc(OC)c(NC(=O)CC2Oc3ccccc3NC2=O)c1 (stereo not drawn),0.36,i,i,i,i,-1,.,.,.
Cc1c(C(=O)N/N=C/c2cccnc2)sc(N)c1C#N,-0.18,i,i,i,i,-2,.,.,.
Clc1cccc2sc(N3CCN(c4ccccc4)CC3)nc12,0.01,i,-14*,i,i,-19,36%*,i,36%*
Cc1c(C(=O)N2CCC[C@H]2C(N)=O)oc2c(F)cccc12,-0.01,i,i,i,i,-3,i,i,i
COC(=O)[C@]1(C)N[C@H](c2ccc(-c3cccc(Cl)c3)cc2)[C@@H]2C(=O)N(C)C(=O)[C@@H]21,.,i,.,.,.,.,.,.,.
Cc1ccc2c(CN3CCN(Cc4ccccc4)CC3)cc(=O)oc2c1C,-0.38,i,i,i,i,-7,i,i,i
CCn1c(O)c(N=NC(=O)C(O)c2ccccc2)c2ccccc21 (stereo not drawn),-0.01,i,i,i,i,-13,.,.,.
O=C(Nc1nc(-c2ccc(S(=O)(=O)N3CCCCCC3)cc2)cs1)c1cccs1,-3.2,i,i,i,i,-11,.,.,.
COc1ccc(-n2c(CCc3ccccc3)nnc2SCC(=O)c2ccccc2)cc1,0,i,i,i,i,-2,i,i,i
O=C(Nc1ccccc1N1CCCC1)C1CCN(S(=O)(=O)c2cccc(C(F)(F)F)c2)CC1,-0.07,i,i,i,i,-13,.,.,.
O=C(C1CCCCCC1)N1CC[C@@H](N2CCC(O)CC2)[C@H](O)C1,-0.36,i,i,i,i,1,.,.,.
SMILES,Kir21 block,KCNK3 inh,KCNK9 inh,KCNQ1 inh,KCNQ1 act,hERG rescue,KCNK9 inh conf,Kir2-1 spec,HEK293 Tl ctr
Cc1ccccc1OCC(=O)Nc1ccc2c(c1)n(C)c(=O)n2C,0.58,i,i,i,i,-15,.,.,.
CC(C)c1nnc(NC(=O)CCS(=O)(=O)c2ccccc2)s1,0.16,i,i,i,i,-6,.,.,.
COc1ccc(N(CC(=O)NC2CC3CCC2C3)S(=O)(=O)c2ccc(C)cc2)cc1OC (stereo not drawn),1.4,i,i,i,i,-9,.,.,.
CCOc1ccc2[nH]c(=O)c(CN(Cc3ccco3)Cc3nnnn3Cc3ccccc3)cc2c1,0.22,i,i,i,i,-17,.,.,.
O=Cc1cc(Cl)ccc1OCCN1CCC(Cc2ccccc2)CC1,-4.8*,i,i,i,i,-26,i,i,i
Clc1ccccc1OCCN1CCC(Cc2ccccc2)CC1,-4.3,i,i,i,i,-12,i,i,i
Cc1nc(NC(=O)c2ccccc2)sc1-c1csc(NCCc2ccccc2)n1,1.4,i,-8.7*,i,i,-7,32%*,i,i
CCn1c(=NC(=O)CSC(C)=O)sc2cc(OC)ccc21,0.17,i,-14*,i,i,-7,60%*,i,32%*
CCn1cnc2c1c(=O)n(Cc1csc(-c3ccccc3)n1)c(=O)n2Cc1ccccc1,-0.36,i,i,i,i,-11,i,i,i
CC(C)N(Cc1ccccc1)S(=O)(=O)c1ccc(F)cc1,-2.3,i,i,i,i,-10,.,.,.
CCSc1nc2c(sc3ccccc32)c(=O)n1C(C)C,-0.64,i,-11*,i,13*,6.1*,46%*,i,i
COc1ccc(NC(=O)CCCc2nnc3n(C)c(=O)c4sccc4n23)cc1,0.55,i,i,i,i,-4,.,.,.

# Compound activity as filed in PubChem.
